TRPC6 inh – mouse TRPC6 channel inhibition; Q61143; HEK293-TRPC6, membrane potential dye, ACh-evoked depolarization; stronger effect = lower value; B-score at 10 µM; hit rate 1.1% among 310,000; AID 2553;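 active = B-score under library mean minus 3 SD, initial fluorescence not abnormally high, positive integrated signal ratio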;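 note: B-score derived from integrated fluorescence ratio over the kinetic read; more negative B-score means stronger inhibition of depolarization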
TRPC4 act – TRPC4 (mouse) channel activation | HEK293 TRPC4beta/mu-opioid, Fluo4 calcium fluorescence; stronger effect = higher value | B-score at 10 µM | hit rate 0.49% among 310,000 | AID 2237;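 active = B-score above 5 SD of library B-scores, and initial fluorescence ratio not above library mean plus 5 SD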;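 note: positive B-score marks a calcium rise read as TRPC4 activation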
Target sequence (Q9QUQ5 whole entry, looked up): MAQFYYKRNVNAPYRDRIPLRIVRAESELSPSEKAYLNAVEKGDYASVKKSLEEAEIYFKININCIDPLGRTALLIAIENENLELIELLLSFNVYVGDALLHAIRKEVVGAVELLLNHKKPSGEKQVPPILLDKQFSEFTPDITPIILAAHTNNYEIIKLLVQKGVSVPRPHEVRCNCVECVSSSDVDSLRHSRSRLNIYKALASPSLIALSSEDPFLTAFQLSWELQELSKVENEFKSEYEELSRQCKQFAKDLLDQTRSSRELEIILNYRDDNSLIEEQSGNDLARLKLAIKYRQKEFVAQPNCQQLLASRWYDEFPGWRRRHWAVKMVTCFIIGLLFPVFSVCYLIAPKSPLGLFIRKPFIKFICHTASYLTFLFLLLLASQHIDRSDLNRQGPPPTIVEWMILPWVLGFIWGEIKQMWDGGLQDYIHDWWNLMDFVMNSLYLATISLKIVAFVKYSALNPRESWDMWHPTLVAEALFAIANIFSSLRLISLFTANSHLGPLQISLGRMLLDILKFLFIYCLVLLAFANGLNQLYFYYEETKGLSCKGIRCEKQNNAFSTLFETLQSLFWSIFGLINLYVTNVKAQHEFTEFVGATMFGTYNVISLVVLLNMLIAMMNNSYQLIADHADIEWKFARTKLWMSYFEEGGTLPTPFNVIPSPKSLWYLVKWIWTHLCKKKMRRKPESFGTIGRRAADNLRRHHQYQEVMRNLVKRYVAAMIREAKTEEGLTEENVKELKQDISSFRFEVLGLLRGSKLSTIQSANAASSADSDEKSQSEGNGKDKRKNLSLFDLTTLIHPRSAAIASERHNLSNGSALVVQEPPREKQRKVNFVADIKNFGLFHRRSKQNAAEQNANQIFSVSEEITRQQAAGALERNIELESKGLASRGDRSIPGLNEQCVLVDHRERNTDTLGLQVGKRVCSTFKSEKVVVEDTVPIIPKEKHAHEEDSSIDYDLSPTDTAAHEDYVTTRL
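Assay system: HEK293 stable line with TRPC4beta plus mu-opioid receptor. Times: dye 45 min RT, read 110 s. Measured by: kinetic Fluo4 calcium fluorescence. Measure: B score of integrated ratio. Controls: assay buffer as low control, maximal DAMGO as high control.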
TRPC4 block – TRPC4 (mouse) channel inhibition | hit rate 0.39% among 300,000 | B-score at 10 µM | HEK293 TRPC4beta/mu-opioid, DAMGO-evoked Fluo4 calcium flux; stronger effect = lower value | Q9QUQ5;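 active = B-score over 3 SD under the library average, no early fluorescence shift, positive overall ratio signal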
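material = TRPC4beta/mu-opioid receptor HEK293 cell line | probe or stimulus = sequential submaximal and maximal DAMGO stimulation | compound dosing = one concentration per compound | measured by = Fluo4 Ca2+ flux fluorescence | evaluation = integrated fluorescence ratio relative to baseline, converted to per-well B score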
TRPC6 activator – activators of mouse TRPC6 channel. HEK293-TRPC6 membrane potential dye fluorescence; stronger effect = higher value. B-score at 10 µM. hit rate 0.13% among 310,000. AID 2550;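 active = B-score of the integrated fluorescence ratio above library mean plus 3 SD, and starting fluorescence ratio within library mean plus 5 SD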;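 note: higher score means more depolarization so channel activation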
TRPC4 potent – allosterically enhances the mouse TRPC4 cation channel | Q9QUQ5 | HEK293 TRPC4beta/mu-opioid, DAMGO EC20, Fluo-4 Ca2+ flux; stronger effect = higher value | B-score at 10 µM | hit rate 0.42% among 310,000;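 active = B-score of calcium response area above 5 SD of library B-scores, with initial fluorescence ratio within 5 SD of library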;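 note: B-score of integrated fluorescence ratio over time as area under calcium response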
TRPC4 sel inh 2 – mouse TRPC4 off-target activity of TRPC6 inhibitors, second screen; shares compounds with TRPC6 inh; inhibition, % at 10 µM; AID 2776; hit rate 42% among 920; HEK293 TRPC4/MOR, membrane potential dye fluorescence; channel activated by saturating DAMGO dose;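 active = compounds whose fluorescence signal differed from control wells by over 3 SD, either direction, in both duplicate plates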
TRPC4 spec – selectivity of TRPC6 inhibitors: effect on mouse TRPC4 | activity change, negative = inhibition, % at 10 µM | hit rate 61% among 920 | shares compounds with TRPC6 inh | HEK293 TRPC4/mu-opioid, membrane potential fluorescence | AID 2777;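 active = rise or fall in signal beyond 3 SD of buffer-only wells in both replicate plates, either sign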;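 note: integrated kinetic ratio of fluorescence range over baseline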
HEK293 MPD ctr 2-1 – second check of TRPC6 inhibitor effects in parental HEK293 cells; signal change vs control, % at 10 µM; parental HEK293 membrane potential dye fluorescence; maximal acetylcholine challenge after compound addition; shares compounds with TRPC6 inh; hit rate 31% among 920; AID 2779;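 active = membrane potential signal moving either way by over 3 SD of the maximum-effect control, in both duplicate plates, meaning non-specific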
HEK293 MPD ctr-1 – parental HEK293 nonspecific activity of TRPC6 inhibitors | shares compounds with TRPC6 inh | parental HEK293 membrane potential dye fluorescence | membrane potential signal change, % at 10 µM | hit rate 60% among 920 | AID 2780;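 active = membrane potential signal shifting up or down by more than 3 SD of buffer-only wells, on both duplicate plates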
HEK293 MPD ctr-2 – counter-screen for TRPC6 modulators: effect in parental HEK293 cells; hit rate 51% among 2,400; membrane potential dye fluorescence; membrane potential signal change, % at 10 µM; shares compounds with TRPC6 inh;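 active = membrane potential signal moves up or down beyond 5 SD from buffer-only wells, on both duplicate plates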
HEK293 MPD ctr 2-2 – second check of TRPC6 modulator effects in parental HEK293 cells | shares compounds with TRPC6 inh | membrane potential dye fluorescence; after compound, maximal acetylcholine stimulation | inhibition, % at 10 µM | hit rate 14% among 2,400;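 active = membrane potential signal drops by more than 5 SD from the mean control signal, in both duplicate plates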;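 note: plate controls were acetylcholine ECmax control wells for no effect and buffer only wells for full effect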
TRPC4/MOR mod – mouse TRPC4 off-target activity of TRPC6 modulators; shares compounds with TRPC6 inh; HEK293 TRPC4/mu-opioid, membrane potential fluorescence; percent change from control (negative = decrease, positive = increase), % at 10 µM; hit rate 69% among 2,400; AID 488927;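 active = membrane potential signal moved up or down beyond 5 SD of buffer control wells, in both duplicate plates, actives on both sides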;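 note: plate controls were assay buffer wells for no effect and DAMGO maximal-effect wells for full effect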
TRPC4/MOR inh 2 – second selectivity test of TRPC6 modulators against mouse TRPC4 | inhibition, % at 10 µM | hit rate 55% among 2,400 | shares compounds with TRPC6 inh | AID 488928 | HEK293 TRPC4/mu-opioid, membrane potential dye fluorescence; stimulated with maximal-effect DAMGO;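 active = drop in membrane potential signal beyond 5 SD of the control wells in both duplicate plates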;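 note: TRPC4 counter screen for TRPC6 hits run under conditions tuned for TRPC6 not TRPC4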
TRPC6 inh conf – mouse TRPC6 inhibitor confirmation. shares compounds with TRPC6 inh. HEK293-TRPC6, membrane potential dye, ACh-evoked depolarization. inhibition, % at 10 µM. hit rate 43% among 3,300. AID 488960;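 active = fluorescence ratio falls more than 5 SD below the full-stimulation control mean, in both duplicate runs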;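 note: integrated fluorescence ratio of peak minus minimum over baseline after agonist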
TRPC6 act conf – mouse TRPC6 activator confirmation; hit rate 11% among 2,800; AID 488961; activation, % at 10 µM; HEK293-TRPC6 membrane potential dye fluorescence, FDSS; shares compounds with TRPC6 inh;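 active = ratio signal rise beyond 5 SD above unstimulated control wells' mean, seen in both duplicate runs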;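 note: plate controls were buffer EC0 wells for no effect and acetylcholine ECmax response for full effect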
* = called active by the depositor. Sampled rows, rich in hits. Any-hit rate of the full collection: about 2.3%.

O=C(c1ccc(S(=O)(=O)N2CCCCC2)cc1)N1CCN(CCN2C(=O)c3cccc4cccc(c34)C2=O)CC1 was read as TRPC6 inh inactive, TRPC4 act inactive, TRPC6 activator inactive and TRPC4 potent inactive.
CCOc1cc(-c2cc(N)n[nH]2)cc(OCC)c1OCC was read as TRPC6 inh inactive, TRPC4 act inactive, TRPC4 block inactive, TRPC6 activator inactive and TRPC4 potent inactive.
`Cc1ccc(NC(=O)c2cccc(OC(F)F)c2)c(OC(F)F)c1` gave TRPC6 inh inactive, TRPC4 act inactive, TRPC4 block inactive, TRPC6 activator inactive and TRPC4 potent inactive.
For Cc1ccc(S(=O)(=O)N(CC(=O)N2CCOCC2)c2ccccc2F)cc1 the results were TRPC6 inh inactive, TRPC4 act inactive, TRPC4 block inactive, TRPC6 activator inactive and TRPC4 potent inactive.
Screening O=[N+]([O-])c1ccc(Oc2ccc(-c3cnc4ccccc4n3)cc2[N+](=O)[O-])cc1 returned TRPC6 inh inactive, TRPC4 act inactive, TRPC4 block inactive, TRPC6 activator inactive and TRPC4 potent inactive.
`C#CCCOC(=O)N1C2=NC(C(=O)OC)=C(C(=O)OC)[C@@H]3N(C)c4ccccc4[C@]23C[C@H]1C(=O)OC` gave TRPC6 inh inactive, TRPC4 act inactive, TRPC4 block inactive, TRPC6 activator inactive and TRPC4 potent inactive.
`C=CCNC(=O)NC(=O)COC(=O)COc1ccc(Br)cc1F` gave TRPC6 inh inactive, TRPC4 act inactive, TRPC4 block inactive, TRPC6 activator inactive and TRPC4 potent inactive.
For Cc1nnc(SCCn2c(N3CCN(Cc4ccccc4)CC3)nc3c2c(=O)[nH]c(=O)n3C)s1 the results were TRPC6 inh -7.8*, TRPC4 act inactive, TRPC4 block inactive, TRPC6 activator inactive, TRPC4 potent inactive, HEK293 MPD ctr-2 -278%*, HEK293 MPD ctr 2-2 inactive, TRPC4/MOR mod -44%*, TRPC4/MOR inh 2 inactive, TRPC6 inh conf inactive and TRPC6 act conf inactive.
`CC(=O)N/N=C(/c1ccccc1)C(O)c1ccccc1` (stereo unspecified) gave TRPC6 inh inactive, TRPC4 act inactive, TRPC4 block inactive, TRPC6 activator inactive and TRPC4 potent inactive.
`CN(C)CCOc1nc(-c2ccccc2)nc2c1oc1ccccc12` gave TRPC6 inh -8.9*, TRPC4 act 45*, TRPC4 block inactive, TRPC6 activator inactive, TRPC4 potent inactive, TRPC4 sel inh 2 62%*, TRPC4 spec inactive, HEK293 MPD ctr 2-1 inactive, HEK293 MPD ctr-1 inactive, TRPC6 inh conf inactive and TRPC6 act conf inactive.
COC(=O)c1c(C)cc(C)n2c1nc1ccccc12 was read as TRPC6 inh -6.8*, TRPC4 act inactive, TRPC4 block inactive, TRPC6 activator inactive, TRPC4 potent inactive, TRPC4 sel inh 2 inactive, TRPC4 spec -20%*, HEK293 MPD ctr 2-1 inactive, HEK293 MPD ctr-1 -334%*, TRPC6 inh conf 64%* and TRPC6 act conf inactive.
For COc1ccc(OC)c2sc(N(CCN(C)C)C(=O)c3ccc4ccccc4c3)nc12 the results were TRPC6 inh -7.6*, TRPC4 act inactive, TRPC4 block inactive, TRPC6 activator inactive, TRPC4 potent 12*, TRPC4 sel inh 2 inactive, TRPC4 spec inactive, HEK293 MPD ctr 2-1 inactive, HEK293 MPD ctr-1 inactive, TRPC6 inh conf 79%* and TRPC6 act conf inactive.
For O=C(Nc1cccc(F)c1)N1CCN(C(=O)c2ccco2)CC1 the results were TRPC6 inh inactive, TRPC4 act inactive, TRPC4 block inactive, TRPC6 activator inactive and TRPC4 potent inactive.
Screening O=C(COc1ccc([N+](=O)[O-])cc1)Nc1ccncc1 returned TRPC6 inh -5.2*, TRPC4 act inactive, TRPC4 block inactive, TRPC6 activator inactive, TRPC4 potent inactive, HEK293 MPD ctr-2 -134%*, HEK293 MPD ctr 2-2 inactive, TRPC4/MOR mod -28%*, TRPC4/MOR inh 2 32%*, TRPC6 inh conf 37%* and TRPC6 act conf inactive.
COc1ccc(-c2cc(N3CCCC3)n3ncnc3n2)cc1 was read as TRPC6 inh -6.5*, TRPC4 act inactive, TRPC4 block inactive, TRPC6 activator inactive, TRPC4 potent inactive, HEK293 MPD ctr-2 134%*, HEK293 MPD ctr 2-2 inactive, TRPC4/MOR mod 26%*, TRPC4/MOR inh 2 inactive and TRPC6 inh conf inactive.
COc1cc(C2NC(=O)NC(C)=C2C(C)=O)ccc1O (stereo unspecified) was read as TRPC6 inh inactive, TRPC4 act inactive, TRPC4 block inactive, TRPC6 activator inactive and TRPC4 potent inactive.

Compound activity: PubChem, Johns Hopkins Ion Channel Center
